# Results published in PMC5115981 (Cancer chemotherapy and pharmacology, 2016).
# pIC50: −log10 of the molar value.
# Tests used:
# [1] = Plasma protein binding by rapid equilibrium dialysis; type: in vitro ADME, mouse; conditions: for fraction unbound at 4 h, 1000 ng/mL: mouse, plasma, pH 7.2, plasma protein binding
# Summary of the method: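 Rapid equilibrium dialysis with control mouse plasma spiked to 1,000 ng/mL from a DMSO stock (organic <0.1%). Four 200 µL replicates were dialysed against PBS (pH 7.2), shaken at 37 °C for 4 h. Both compartments were quantified by LC-MS/MS against a curve in 1:1 PBS:plasma, with samples diluted to match the matrix. Assay LLQ was 1 ng/mL.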
# mice [2] = assay: Single dose IV toxicity study in mice; type: in vivo, mouse; conditions: single IV dose 4 mg/kg
# Summary of the method: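 Male and female heterozygous Foxn1nu/Foxn1+ mice, 5 per group, fasted overnight. Single 4 mg/kg IV tail-vein dose from a 0.4 mg/mL solution in 10% Solutol HS15 in sterile water (0.01 ml/g), alongside vehicle-treated mice. Body weights and clinical signs followed over 14 days, then necropsy for gross pathology. The dose tested was capped by maximum solubility.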
# [3] = Mouse liver microsome incubation for glucuronide metabolism; type: in vitro ADME; conditions: mouse liver microsomes 0.25 mg/mL, alamethicin, UDPGA
# Summary of the method: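 Glucuronidation incubation used microsomes from female heterozygous Foxn1nu/Foxn1+ mouse liver. Mix: 0.1 M phosphate (pH 7.4), 0.25 mg/mL microsomal protein, 25 µg/mL alamethicin, 50 mM Tris-HCl, 10 mM MgCl2 and 1,000 ng/mL drug. A mix without UDPGA served as negative control. Samples were analysed twice: SRM monitoring of the m/z 613 glucuronide channel, then MRM quantitation of parent depletion against a curve in buffer with 0.25 mg/mL BSA. Parent expressed relative to time 0.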
# [4] = system: pSTAT3 from IL-6 induction in a Cal33 cell line; conditions: read-out: IC50, inhibiting pSTAT3 from IL-6 induction; cited from earlier work
# mice [5] = assay: Multiple dose; type: in vivo, mouse; conditions: IV daily for 5 days at 4, 2.7, 1.3 mg/kg, female mice
# Summary of the method: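 Female heterozygous Foxn1nu/Foxn1+ mice, 5 per group, fasted overnight before dosing. Test compound given IV by lateral tail vein daily for 5 days, in 10% Solutol HS15 in sterile water at 0.01 ml/g body weight; a vehicle group was included. Body weights tracked before, during and after dosing over a 14 day observation period, followed by necropsy for gross pathology.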
# [6] = Stability of UPCDC-10205 in mouse plasma; type: in vitro ADME
# Summary of the method: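 Assay evaluation in control mouse plasma used QCs at 2.5, 30 and 800 ng/mL. 100 µL samples were spiked with deuterated internal standard, precipitated with acetonitrile, and supernatants dried at 37 °C under nitrogen before positive-ion MRM LC-MS/MS. Recovery and ion suppression were assessed at the 30 ng/mL QC. Also tested: bench stability during sample preparation for 4 h at room temperature, and three −80 °C freeze/thaw cycles.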
# [7] = Mouse liver microsome incubation; type: in vitro ADME
# Summary of the method: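 Microsomes from livers of female heterozygous Foxn1nu/Foxn1+ mice, with protein measured against a BSA standard. Incubations contained 0.5 mg/mL microsomal protein, 1,000 ng/mL drug, […], 0.1 M phosphate (pH 7.4) and <0.1% acetonitrile. Stopped with acetonitrile at 0, 15, 30, 45, 60 and 90 min, in triplicate. A positive control was run at 0 and 90 min. LC-MS used an analogue internal standard and calibrators in buffer with 0.5 mg/mL BSA. Results given as % of 0 min.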
# [8] = mouse plasma spiked at 1,000 ng/mL, RED, 37 °C, 4 hours, calculated using the LLQ value (1 ng/mL)
smiles,measurement,setting,value
"COc1ccc(C2=Nn3c(nnc3-c3cc(-c4ccc(Cl)cc4)n[nH]3)SC2C)cc1 (centres unmarked) [UPCDC-10205, 3-(3-(4-chlorophenyl)-1H-pyrazole-5-yl)-6-(4-methoxyphenyl)-7-methyl-7H-[1,2,4]triazolo[3,4-b][1,3,4]thiadiazine]",concentration in the plasma portion of the RED device,"[1]; average of 4 replicates, 37 °C, 4 hours","1,091 ng/mL"
same,concentration in the saline buffer portion of the RED device,[1]; below the 1 ng/mL assay LLQ,0.2 ng/mL
same,plasma protein binding,[1]; [8],> 99.9%
same,"fraction unbound at 4 h, 1000 ng/mL","[1]; mouse plasma spiked at 1,000 ng/mL, RED, 37 °C, 4 hours, calculated using 0.2 ng/mL",~0.0002
same,"fraction unbound at 4 h, 1000 ng/mL",[1]; [8],< 0.0009
same,clinical appearance after single dose,"mice [2]; male and female mice, 14 day observation, 4 mg/kg",not toxic
same,gross pathology upon necropsy after single dose,mice [2]; necropsy after 14 day observation,no gross pathology was detected
same,body weight after single dose,mice [2]; within first 24 h after injection,no apparent weight loss
same,UPCDC-10205 remaining relative to time 0 after 60 min,[3],67%
same,pIC50,[4],5.66
same,"body weights vs vehicle control group, multiple dose",mice [5],no statistical differences
same,"gross pathology upon necropsy, multiple dose",mice [5],no signs of gross pathology
same,"signs or symptoms of toxicity, multiple dose",mice [5]; 14 day observation,not toxic
same,stability in plasma during sample preparation,"[6]; QCM (30 ng/mL), 4 h at room temperature",100.8%
same,recovery at 30 ng/mL,[6]; mouse,112%
same,metabolic stability among the four analogues,[7]; mouse liver microsome incubation,metabolically most stable
same,substrate depletion in the initial incubation,"[7]; mouse liver microsomes, NADPH, 90 min",20%
